# From ChEMBL document CHEMBL1125326, “Potent gonadotropin releasing hormone antagonists with low histamine-releasing activity” (J Med Chem, 1992)
# Species: Rattus norvegicus
# Test: Evaluated for the release of histamine in rats (based on 10 animals per dose group)
# Format: functional, organism-based
row,Structure (SMILES),EC50 [µg/mL]
1,CC(=O)N[C@H](Cc1ccc2ccccc2c1)C(=O)N[C@H](Cc1ccc(Cl)cc1)C(=O)N[C@H](Cc1c[nH]c2ccccc12)C(=O)N[C@@H](CO)C(=O)N[C@@H](Cc1ccc(O)cc1)C(=O)N[C@H](Cc1c[nH]c2ccccc12)C(=O)N[C@@H](CC(C)C)C(=O)N[C@@H](CCCCNC1=NCCCN1)C(=O)N1CCC[C@H]1C(=O)N[C@H](C)C(N)=O [listing 1 of 2 here],8.5
2,CC(=O)N[C@H](Cc1ccc2ccccc2c1)C(=O)N[C@H](Cc1ccc(Cl)cc1)C(=O)N[C@H](Cc1c[nH]c2ccccc12)C(=O)N[C@@H](CO)C(=O)N[C@@H](Cc1ccc(O)cc1)C(=O)N[C@H](Cc1c[nH]c2ccccc12)C(=O)N[C@@H](CC(C)C)C(=O)N[C@@H](CCCCN=C(NCC(F)(F)F)NCC(F)(F)F)C(=O)N1CCC[C@H]1C(=O)N[C@H](C)C(N)=O [listing 1 of 2 here],> 100

# Now from value to molecule:
row,EC50 [µg/mL],Structure (SMILES)
1,26.2,CC/N=C(\NCC)NCCCC[C@H](NC(=O)[C@H](CO)NC(=O)[C@@H](Cc1cccnc1)NC(=O)[C@@H](Cc1ccc(F)cc1)NC(=O)[C@@H](Cc1ccc2ccccc2c1)NC(C)=O)C(=O)N[C@H](Cc1cccnc1)C(=O)N[C@@H](CC(C)C)C(=O)N[C@@H](CCCCN/C(=N/CC)NCC)C(=O)N1CCC[C@H]1C(=O)N[C@H](C)C(N)=O
2,9.3,CCCC/N=C(\N)NCCCC[C@H](NC(=O)[C@H](CO)NC(=O)[C@@H](Cc1cccnc1)NC(=O)[C@@H](Cc1ccc(Cl)cc1)NC(=O)[C@@H](Cc1ccc2ccccc2c1)NC(C)=O)C(=O)N[C@H](Cc1cccnc1)C(=O)N[C@@H](CC(C)C)C(=O)N[C@@H](CCCCN/C(N)=N/CCCC)C(=O)N1CCC[C@H]1C(=O)N[C@H](C)C(N)=O [listing 1 of 2 here]
3,8,CC/N=C(/NCC)NCCCC[C@@H](NC(=O)[C@H](Cc1ccc(O)cc1)NC(=O)[C@H](CO)NC(=O)[C@@H](Cc1cccnc1)NC(=O)[C@@H](Cc1ccc(F)cc1)NC(=O)[C@@H](Cc1ccc2ccccc2c1)NC(C)=O)C(=O)N[C@@H](CC(C)C)C(=O)N[C@@H](CCCCN/C(=N/CC)NCC)C(=O)N1CCC[C@H]1C(=O)N[C@H](C)C(N)=O [listing 1 of 2 here]
4,9.3,CC/N=C(\NCC)NCCCC[C@H](NC(=O)[C@H](CC(C)C)NC(=O)[C@@H](CCCCN=C(NCC(F)(F)F)NCC(F)(F)F)NC(=O)[C@H](Cc1ccc(O)cc1)NC(=O)[C@H](CO)NC(=O)[C@@H](Cc1cccnc1)NC(=O)[C@@H](Cc1ccc(F)cc1)NC(=O)[C@@H](Cc1ccc2ccccc2c1)NC(C)=O)C(=O)N1CCC[C@H]1C(=O)N[C@H](C)C(N)=O
5,13,CC/N=C(/NCC)NCCCC[C@@H](NC(=O)[C@H](Cc1ccc(O)cc1)NC(=O)[C@H](CO)NC(=O)[C@@H](Cc1cccnc1)NC(=O)[C@@H](Cc1ccc(Cl)cc1)NC(=O)[C@@H](Cc1ccc2ccccc2c1)NC(C)=O)C(=O)N[C@@H](CC(C)C)C(=O)N[C@@H](CCCCN/C(=N/CC)NCC)C(=O)N1CCC[C@H]1C(=O)N[C@H](C)C(N)=O [listing 1 of 2 here]
6,0.1,CC/N=C(/NCC)NCCCC[C@@H](NC(=O)[C@H](Cc1ccc(O)cc1)NC(=O)[C@H](CO)NC(=O)[C@@H](Cc1c[nH]c2ccccc12)NC(=O)[C@@H](Cc1ccc(Cl)cc1)NC(=O)[C@@H](Cc1ccc2ccccc2c1)NC(C)=O)C(=O)N[C@@H](CC(C)C)C(=O)N[C@@H](CCCCN/C(=N/CC)NCC)C(=O)N1CCC[C@H]1C(=O)N[C@H](C)C(N)=O [listing 1 of 2 here]
7,2.5,CC(=O)N[C@H](Cc1ccc2ccccc2c1)C(=O)N[C@H](Cc1ccc(Cl)cc1)C(=O)N[C@H](Cc1c[nH]c2ccccc12)C(=O)N[C@@H](CO)C(=O)N[C@@H](Cc1ccc(O)cc1)C(=O)N[C@H](CCCCNC1=NCCCN1)C(=O)N[C@@H](CC(C)C)C(=O)N[C@@H](CCCCNC1=NCCCN1)C(=O)N1CCC[C@H]1C(=O)N[C@H](C)C(N)=O [listing 1 of 2 here]
8,0.56,CC(=O)N[C@H](Cc1ccc2ccccc2c1)C(=O)N[C@H](Cc1ccc(Cl)cc1)C(=O)N[C@H](Cc1c[nH]c2ccccc12)C(=O)N[C@@H](CO)C(=O)N[C@@H](CCCN=C(N)N)C(=O)N[C@H](Cc1c[nH]c2ccccc12)C(=O)N[C@@H](CC(C)C)C(=O)N[C@@H](CCCCN=C(NCC(F)(F)F)NCC(F)(F)F)C(=O)N1CCC[C@H]1C(=O)N[C@H](C)C(N)=O [listing 1 of 2 here]

# Tested on: Rattus norvegicus
# Test: Evaluated for the anti-ovulatory activity (rats were injected subcutaneously at noon on proestrus)
# Format: functional
# Procedure, shortened: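 Female rats with at least two consecutive normal 4-day cycles, confirmed by vaginal lavage cytology, were dosed once s.c. at noon on proestrus in 50% propylene glycol/0.9% saline. On the morning of expected estrus, the oviducts were examined for ovulated eggs, which were counted. The effective dose came from % females ovulating plotted against log dose, usually with ≥3 dose groups (10 rats per group total).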
row,Structure (SMILES),ED50 [µg]
1,CC/N=C(/NCC)NCCCC[C@@H](NC(=O)[C@H](Cc1ccc(O)cc1)NC(=O)[C@H](CO)NC(=O)[C@@H](Cc1c[nH]c2ccccc12)NC(=O)[C@@H](Cc1ccc(Cl)cc1)NC(=O)[C@@H](Cc1ccc2ccccc2c1)NC(C)=O)C(=O)N[C@@H](CC(C)C)C(=O)N[C@@H](CCCCN/C(=N/CC)NCC)C(=O)N1CCC[C@H]1C(=O)N[C@H](C)C(N)=O [listing 2 of 2 here],0.5
2,CCCC/N=C(\N)NCCCC[C@H](NC(=O)[C@H](CO)NC(=O)[C@@H](Cc1cccnc1)NC(=O)[C@@H](Cc1ccc(Cl)cc1)NC(=O)[C@@H](Cc1ccc2ccccc2c1)NC(C)=O)C(=O)N[C@H](Cc1cccnc1)C(=O)N[C@@H](CC(C)C)C(=O)N[C@@H](CCCCN/C(N)=N/CCCC)C(=O)N1CCC[C@H]1C(=O)N[C@H](C)C(N)=O [listing 2 of 2 here],1.5
3,CC/N=C(/NCC)NCCCC[C@@H](NC(=O)[C@H](Cc1ccc(O)cc1)NC(=O)[C@H](CO)NC(=O)[C@@H](Cc1cccnc1)NC(=O)[C@@H](Cc1ccc(F)cc1)NC(=O)[C@@H](Cc1ccc2ccccc2c1)NC(C)=O)C(=O)N[C@@H](CC(C)C)C(=O)N[C@@H](CCCCN/C(=N/CC)NCC)C(=O)N1CCC[C@H]1C(=O)N[C@H](C)C(N)=O [listing 2 of 2 here],1
4,CC(=O)N[C@H](Cc1ccc2ccccc2c1)C(=O)N[C@H](Cc1ccc(Cl)cc1)C(=O)N[C@H](Cc1c[nH]c2ccccc12)C(=O)N[C@@H](CO)C(=O)N[C@@H](CCCN=C(N)N)C(=O)N[C@H](Cc1c[nH]c2ccccc12)C(=O)N[C@@H](CC(C)C)C(=O)N[C@@H](CCCCN=C(NCC(F)(F)F)NCC(F)(F)F)C(=O)N1CCC[C@H]1C(=O)N[C@H](C)C(N)=O [listing 2 of 2 here],>2
5,CC(=O)N[C@H](Cc1ccc2ccccc2c1)C(=O)N[C@H](Cc1ccc(Cl)cc1)C(=O)N[C@H](Cc1c[nH]c2ccccc12)C(=O)N[C@@H](CO)C(=O)N[C@@H](Cc1ccc(O)cc1)C(=O)N[C@H](Cc1c[nH]c2ccccc12)C(=O)N[C@@H](CC(C)C)C(=O)N[C@@H](CCCCNC1=NCCCN1)C(=O)N1CCC[C@H]1C(=O)N[C@H](C)C(N)=O [listing 2 of 2 here],>1
6,CC/N=C(/NCC)NCCCC[C@@H](NC(=O)[C@H](Cc1ccc(O)cc1)NC(=O)[C@H](CO)NC(=O)[C@@H](Cc1cccnc1)NC(=O)[C@@H](Cc1ccc(Cl)cc1)NC(=O)[C@@H](Cc1ccc2ccccc2c1)NC(C)=O)C(=O)N[C@@H](CC(C)C)C(=O)N[C@@H](CCCCN/C(=N/CC)NCC)C(=O)N1CCC[C@H]1C(=O)N[C@H](C)C(N)=O [listing 2 of 2 here],0.285
7,CC(=O)N[C@H](Cc1ccc2ccccc2c1)C(=O)N[C@H](Cc1ccc(Cl)cc1)C(=O)N[C@H](Cc1c[nH]c2ccccc12)C(=O)N[C@@H](CO)C(=O)N[C@@H](Cc1ccc(O)cc1)C(=O)N[C@H](Cc1c[nH]c2ccccc12)C(=O)N[C@@H](CC(C)C)C(=O)N[C@@H](CCCCN=C(NCC(F)(F)F)NCC(F)(F)F)C(=O)N1CCC[C@H]1C(=O)N[C@H](C)C(N)=O [listing 2 of 2 here],>2
8,CC(=O)N[C@H](Cc1ccc2ccccc2c1)C(=O)N[C@H](Cc1ccc(Cl)cc1)C(=O)N[C@H](Cc1c[nH]c2ccccc12)C(=O)N[C@@H](CO)C(=O)N[C@@H](Cc1ccc(O)cc1)C(=O)N[C@H](CCCCNC1=NCCCN1)C(=O)N[C@@H](CC(C)C)C(=O)N[C@@H](CCCCNC1=NCCCN1)C(=O)N1CCC[C@H]1C(=O)N[C@H](C)C(N)=O [listing 2 of 2 here],0.7
